A word on the Km: it is the substrate concentration at which the rate is half of its maximum. One may read the Vmax as the rate approached at saturating substrate.

Data set [1] in a line: Drug metabolism in human liver microsomes. The data set is classed as ADME. (Liver microsomes are vesicles of endoplasmic reticulum, rich in cytochrome P450 enzymes.)
Data set [2] concerns Liver microsome. The experiment in a line: Drug metabolism in human liver microsomes assessed as 2-cyclohexyl-2-phenylglycolic acid formation per mg of protein by Michaelis-Menten equation. The data set is classed as ADME. Put shortly: (§1)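 Oxybutynin (2.5–250 μM) incubated 15 min at 37 °C in 0.05 mol/L Tris-HCl pH 7.6 after 5 min pre-incubation. Final protein: liver microsomes 0.05, liver cytosol 0.1, recombinant CES1 microsomes 0.05 mg/mL. Stopped with acetonitrile/1% formic acid plus internal standard; CPGA quantified by LC-MS/MS in negative MRM mode; duplicates. Km, Vmax from Michaelis-Menten fit; CLint = Vmax/Km.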

The target in data set [3] is T1, Cocaine esterase (Homo sapiens, UniProt O00748).
T1 sequence (O00748 whole entry): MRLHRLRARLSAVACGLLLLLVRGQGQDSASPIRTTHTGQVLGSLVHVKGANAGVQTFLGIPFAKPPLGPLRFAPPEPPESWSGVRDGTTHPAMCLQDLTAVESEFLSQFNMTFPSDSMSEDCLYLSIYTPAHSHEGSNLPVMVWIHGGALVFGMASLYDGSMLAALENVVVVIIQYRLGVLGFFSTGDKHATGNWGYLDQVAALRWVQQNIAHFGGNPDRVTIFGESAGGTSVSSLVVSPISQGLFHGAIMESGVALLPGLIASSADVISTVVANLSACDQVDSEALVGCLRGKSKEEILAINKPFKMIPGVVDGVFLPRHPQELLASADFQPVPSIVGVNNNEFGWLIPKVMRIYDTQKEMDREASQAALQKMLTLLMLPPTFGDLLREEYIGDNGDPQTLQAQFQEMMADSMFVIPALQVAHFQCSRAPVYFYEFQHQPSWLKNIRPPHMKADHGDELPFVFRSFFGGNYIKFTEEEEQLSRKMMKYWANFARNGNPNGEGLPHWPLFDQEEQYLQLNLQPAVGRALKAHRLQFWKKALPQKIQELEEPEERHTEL
Kind of data set: Activity of human recombinant CES2 expressed in baculovirus-infected High Five insect cells assessed as 50 uM CES1 inhibitor clopidogrel-mediated inhibition of enzyme-mediated 2-cyclohexyl-2-phenylglycolic acid formation at 10 uM for 30 mins by HPLC analysis. The note with it: 0.5 h.

The target in data set [4] is T1, Cocaine esterase. The experiment in a line: Activity of human recombinant CES2 expressed in baculovirus-infected High Five insect cells assessed as intrinsic clearance for enzyme-mediated 2-cyclohexyl-2-phenylglycolic acid formation per mg of protein by Michaelis-Menten equation. The format is ADME.
A short description of data set [5]: Activity of human recombinant CES1b/CES1A1 expressed in baculovirus-infected High Five insect cells assessed as enzyme-mediated 2-cyclohexyl-2-phenylglycolic acid formation per mg of protein by Michaelis-Menten equation. The data set is classed as ADME. In outline: as §1
Data set [6] addresses T1, Cocaine esterase. Kind of data set: Activity of human recombinant CES2 expressed in baculovirus-infected High Five insect cells assessed as enzyme-mediated 2-cyclohexyl-2-phenylglycolic acid formation per mg of protein by Michaelis-Menten equation. The data set is classed as ADME.
The nature of data set [7]: Activity of human recombinant CES1b/CES1A1 expressed in baculovirus-infected High Five insect cells assessed as intrinsic clearance for enzyme-mediated 2-cyclohexyl-2-phenylglycolic acid formation per mg of protein by Michaelis-Menten equation. The data set is classed as ADME. Put shortly: as §1
For data set [8], the target named is T1, Cocaine esterase. Kind of data set: Activity of human recombinant CES2 expressed in baculovirus-infected High Five insect cells assessed as 5 uM CES2 inhibitor loperamide-mediated inhibition of enzyme-mediated 2-cyclohexyl-2-phenylglycolic acid formation at 10 uM for 30 mins by HPLC analysis. As to conditions: 0.5 h.
Data set [9] can be described thus: Activity of human recombinant CES1b/CES1A1 expressed in baculovirus-infected High Five insect cells assessed as enzyme-mediated 2-cyclohexyl-2-phenylglycolic acid formation by Michaelis-Menten equation. The data set is classed as ADME. In outline: as §1
Data set [10] concerns Liver cytosol. The experiment in a line: Drug metabolism in human liver cytosol assessed as 2-cyclohexyl-2-phenylglycolic acid formation per mg of protein by Michaelis-Menten equation. The data set is classed as ADME, tissue-based. Put shortly:
as §1

The test system of data set [11] is Liver cytosol. Kind of data set: Intrinsic clearance in human liver cytosol assessed as 2-cyclohexyl-2-phenylglycolic acid formation per mg of protein by Michaelis-Menten equation. The data set is classed as ADME, tissue-based. Put shortly:
as §1

Data set [12] relates to Liver microsome. Kind of data set: Intrinsic clearance in human liver microsomes assessed as 2-cyclohexyl-2-phenylglycolic acid formation per mg of protein by Michaelis-Menten equation. The format is ADME. Put shortly:
as §1

The test system of data set [13] is Liver microsome. Kind of data set: Drug metabolism in human liver microsomes assessed as 2-cyclohexyl-2-phenylglycolic acid formation by Michaelis-Menten equation. The data set is classed as ADME. Put shortly:
as §1

The target of data set [14] is T1, Cocaine esterase. The experiment in a line: Activity of human recombinant CES2 expressed in baculovirus-infected High Five insect cells assessed as 5 uM CES1 inhibitor clopidogrel-mediated inhibition of enzyme-mediated 2-cyclohexyl-2-phenylglycolic acid formation at 10 uM for 30 mins by HPLC analysis. As to conditions: 0.5 h.
Data set [15] has as its system Liver cytosol. Kind of data set: Drug metabolism in human liver cytosol assessed as 2-cyclohexyl-2-phenylglycolic acid formation by Michaelis-Menten equation. The format is ADME, tissue-based. Put shortly:
as §1

The target of data set [16] is T1, Cocaine esterase. Kind of data set: Activity of human recombinant CES2 expressed in baculovirus-infected High Five insect cells assessed as 30 to 300 uM CES1 inhibitor procainamide-mediated inhibition of enzyme-mediated 2-cyclohexyl-2-phenylglycolic acid formation at 10 uM for 30 mins by HPLC analysis. As to conditions: 0.5 h.
Data set [17] is described as follows: Drug metabolism in human liver cytosol. The data set is classed as ADME, tissue-based.
For data set [18], the target named is T1, Cocaine esterase. The experiment in a line: Activity of human recombinant CES2 expressed in baculovirus-infected High Five insect cells assessed as enzyme-mediated compound formation formation treated with oxybutynin at 10 uM for 30 mins by HPLC analysis in presence of 10 uM CES1 inhibitor NDGA. The data set is classed as ADME. As to conditions: 0.5 h. Put shortly: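 Oxybutynin (10 μM) hydrolysis to CPGA by recombinant CES2-expressing microsomes at 0.1 mg/mL final protein, in 0.05 mol/L Tris-HCl pH 7.6 at 37 °C. Inhibitor was added before a 5 min preincubation, with at most 0.2% final DMSO. Substrate addition started the reaction, which ran 30 min. It was stopped with ACN/1% formic acid plus internal standard. CPGA was quantified by LC-MS/MS in negative MRM mode, as relative activity versus control, in duplicate.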

Substrate in data set [19]: CCN(CC)CC#CCOC(=O)C(O)(c1ccccc1)C1CCCCC1
Kind of data set: Activity of human CES2. The format is ADME.

Substrate in data set [20]: CCN(CC)CC#CCOC(=O)C(O)(c1ccccc1)C1CCCCC1
The experiment in a line: Activity of human recombinant CES2 expressed in baculovirus-infected High Five insect cells assessed as enzyme-mediated 2-cyclohexyl-2-phenylglycolic acid formation by Michaelis-Menten equation. The data set is classed as ADME.

Turning to `CCN(CC)CC#CCOC(=O)C(O)(c1ccccc1)C1CCCCC1.Cl` (stereo unspecified) [OXYBUTYNIN CHLORIDE], the Km came to 22 µM in data set [1]; 17 µM in [9]; 22 µM in the data set with Liver microsome [13]; 13 µM with Liver cytosol [15]; 13 µM in data set [17]. Further, the Vmax with Liver microsome [2] came out at 130 pmol/min; in [5], 310 pmol/min; at Cocaine esterase [6], 32 pmol/min; with Liver cytosol [10], 110 pmol/min. Also, the “inhibition (INH)” value is recorded as 53% on Cocaine esterase [3], 58% at Cocaine esterase [8], less than 11% at Cocaine esterase [14] and less than 14% at Cocaine esterase [16]. Besides, the clearance at Cocaine esterase [4] stood at 0.51 µL/min/mg; in data set [7], 18 µL/min/mg. In addition, the CLint with Liver cytosol [11] is 8.2 µL/min/mg; in the data set on Liver microsome [12], 5.9 µL/min/mg.

Turning to `O=C(O)C(O)(c1ccccc1)C1CCCCC1` (stereo unspecified), the Drug metabolism entry at Cocaine esterase [18] was “metabolite_detected”.

B1: Cocaine esterase (Homo sapiens) (protein)
chain: T1 sequence (O00748 whole entry)
B1: in [19], the Km is 1100 µM and the Vmax was found to be 0.36 µmol/min/mg. Further, in [20], the Km was 62 µM.

The values are drawn from ChEMBL document CHEMBL3526045, “Conclusive identification of the oxybutynin-hydrolyzing enzyme in human liver” (Drug Metab Dispos, 2012).
